Compound activity (PubChem)
Sampled rows, rich in hits. Any-hit rate of the full collection: about 3.7%.
KCNQ1 pot – human KCNQ1 channel potentiation or activation; P51787; CHO-K1 KCNQ1, thallium flux FluxOR fluorescence; hits give high values; B-score at 10 µM; 310,000 compounds, 0.35% hits;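 active means fluorescence ratio B-score, a plate-corrected score, at least three library SD, with initial intensity B-score within 5 SD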
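Assay system: CHO-K1 cells stably expressing KCNQ1; Medium: assay buffer with matched DMSO; Also added: K+/Tl+ depolarizing stimulus; Dosing: single dose; Timing: dye 90 min, compound 20 min, room temperature; Measured by: kinetic FluxOR thallium fluorescence, 10-s 1-Hz baseline, 110-s post-stimulus read; Read-out: peak-minus-minimum fluorescence over initial fluorescence, negative-control normalized, B-scored.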
Kir21 inh – Kir2.1 (mouse) channel inhibition. P35561. HEK293-Kir2.1, FluxOR thallium flux fluorescence; hits give low values. B-score at 10 µM. 310,000 compounds, 0.85% hits;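 active means fluorescence ratio B-score at or below minus 3 SD of library scores, with starting-brightness B-score within 2 SD, cut at about -4.2 in these data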;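 further: channel flux triggered by added potassium and thallium sulfate stimulus; B-score of peak minus minimum fluorescence over baseline after thallium stimulus; more negative B-score means stronger Kir2.1 block with less thallium influx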
KCNQ1 inh – inhibitors of human KCNQ1 potassium channel; P51787; CHO-K1 KCNQ1, FluxOR thallium flux fluorescence; hits give high values; B-score at 10 µM; 310,000 compounds, 1.3% hits; AID 2642;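 active means compounds whose thallium flux B-score, printed positive for inhibition, exceeds three library SD while starting fluorescence stays within three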;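 further: channel opened by potassium depolarization with thallium stimulus after 20 min compound exposure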
KCNK9 inh-1 – blocks the human KCNK9 two-pore domain potassium channel | Q9NPC2 | HEK293 KCNK9, FluxOR thallium flux fluorescence; hits give low values | B-score at 10 µM | 310,000 compounds, 1.2% hits | AID 488922;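 active means ratio B-score over 3 SD below the library mean, with starting fluorescence within 5 SD of its mean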;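 further: negative B-score means less thallium flux so channel inhibition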
KCNK3 block – human KCNK3 channel inhibition, primary screen. 340,000 compounds, 0.84% hits. CHO-KCNK3 thallium flux, FluxOR fluorescence; hits give low values. B-score at 10 µM;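 active means B-score under library mean minus 4 SD, starting fluorescence ratio at most library mean plus 5 SD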;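 further: more negative B-score means stronger inhibition of thallium flux through KCNK3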
hERG rescue – hERG (human) protection from proarrhythmic block. CHO-hERG, FluxOR thallium flux, dofetilide IC70 present. 310,000 compounds, 0.51% hits. activation (rescue from dofetilide block), less the hit threshold, % at 10 µM. Q12809;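 active means activation above the mean of controls blocked by dofetilide plus 5 SD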;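 further: thallium influx through hERG after potassium depolarization seen as dye fluorescence rise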
hERG ctr – blocks human hERG, in counter-screen for Kir2.1 inhibitors. shares compounds with Kir21 inh. hERG-expressing cells, thallium flux. inhibition, % at 10 µM. 320 compounds, 20% hits. AID 2236;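 further: host cells are CHO cells stably expressing hERG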
KCNK9 inh-2 – tests whether Kir2.1 inhibitors also affect human KCNK9 | shares compounds with Kir21 inh | KCNK9-expressing cells, ion flux inhibition | inhibition, % at 10 µM | 320 compounds, 5% hits | AID 2329
Kir2-1 patch inh – inhibitors of mouse Kir2.1 potassium channel; shares compounds with Kir21 inh; Kir2.1 cells, automated patch-clamp current inhibition; inhibition, % at 25 µM; 320 compounds, 71% hits; AID 463252
The depositor's hits bear a star; i = inactive; ? = inconclusive; . = not tested or not shown. Unless noted, how the calls were made is not given here.

SMILES	KCNQ1 pot	Kir21 inh	KCNQ1 inh	KCNK9 inh-1	KCNK3 block	hERG rescue	hERG ctr	KCNK9 inh-2	Kir2-1 patch inh
COc1ccc(CN(C)CC(O)COC(c2ccc(OC)cc2)c2ccc(OC)cc2)cc1 (configuration not stated)	i	-8.7*	i	i	i	-17	75%*	i	i
O=C(O)COc1ccccc1/C=N/NC(=O)CSc1nc2ccccc2n1Cc1ccccc1Cl	i	2.8	i	i	i	-2	i	i	i
COC(=O)C1=C(C)N=C2SCCC(=O)N2C1c1ccc(OC(=O)c2ccco2)cc1 (configuration not stated)	i	-7.2*	i	i	i	-5	i	i	i
C/C(=N\Nc1nc(N2CCOCC2)nc(N2CCOCC2)n1)c1cccs1	i	-0.41	i	i	i	-8	.	.	.
O=c1[nH]c(O)c(/C=C2\C=Nc3ccc(Br)cc32)[nH]1	i	-0.28	i	i	i	-7	.	.	.
CCCCN(Cc1ccco1)S(=O)(=O)c1csc(C(N)=O)c1	i	-7.2*	i	i	i	-9	i	i	46%*
CC(NS(=O)(=O)c1ccc(Br)cc1)c1ccccc1 (configuration not stated)	i	-6*	i	i	i	-8	i	i	54%*
COc1ccc(S(=O)(=O)N2CCOC23CCN(S(=O)(=O)c2cc(F)ccc2F)CC3)cc1	i	1.2	i	i	i	-7	.	.	.
CCCCn1c(N)c(N(CCOC)C(=O)COC(=O)CCOc2ccccc2)c(=O)[nH]c1=O	i	0.06	i	i	i	-6	i	i	?
COc1cccc(CNc2ccc3[nH]c(=O)[nH]c3c2)c1OCc1ccccc1F	i	-7.4*	i	i	i	-15	i	i	2.2%*
C#CCNC(=O)C1=C[C@@H](c2ccc(C#C)cc2)C[C@@H](OCc2ccc(CO)cc2)O1	i	-6.3*	i	i	i	-11	i	i	6.4%*
CCC(CC)=N/N=C/c1c(O)n(CC)c2cc(C3=NNC(=O)CC3)ccc12	i	-0.23	i	i	i	-5	.	.	.
CCN1CCc2c(OCc3ccccc3)cccc2C1=O	i	0.93	i	i	i	-11	.	.	.
O=C(O)/C=C/C(=O)N1CCN(c2cccc(Cl)c2)CC1	i	4.3	i	i	i	-18	i	i	i
Cc1ccnc(NC(=O)c2ccc(S(=O)(=O)N3CCCCCC3)cc2)c1	i	0.8	i	i	i	-6	.	.	.
O=S(=O)(c1ccc(F)cc1)N1CCCc2ccccc21	i	-6*	i	i	.	-6	i	i	19%*
Cc1cc(NC(=O)CSCC(=O)OC(C)C(=O)c2cc(C)c(C)cc2C)no1 (configuration not stated)	i	-6.3*	i	i	i	-9	i	i	18%*
N#Cc1c2c(c[nH]c1=O)CCN2Cc1ccccc1	i	-0.36	i	i	i	-7	.	.	.
CCOc1cc(/C=N/N=C(N)N)ccc1OCc1ccc(Cl)cc1	i	-16*	9*	i	i	-28	60%*	i	i
CC1CN(C(=O)CCC(=O)NCCCN2CCN(Cc3ccccc3)CC2)c2cc(Cl)ccc2O1 (configuration not stated)	i	-6.3*	i	i	i	-10	64%*	i	9.3%*
CC(C)(Oc1ccc(Cl)cc1)C(=O)OCC(=O)NCCc1ccccc1	i	-6.4*	i	i	i	-14	i	i	39%*
c1ccc(CC2CCN(Cc3ccccn3)CC2)cc1	i	0.92	i	i	i	-8	.	.	.
